Source: ChEMBL document CHEMBL3407471, “Development of potent inhibitors of pyocyanin production in Pseudomonas aeruginosa” (J Med Chem, 2015)
Activity calls are given as the source filed them. The rule behind the calls is not given here.

Tests used:
Pseudomonas aeruginosa [1] = experiment: Inhibition of quorum sensing activity in wild-type Pseudomonas aeruginosa PA14 assessed as inhibition of pyocyanin production at 100 uM by spectrophotometry relative to control; assay type: functional
In short: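 Wild-type P. aeruginosa PA14 cultures exposed to compound at 100 μM. Pyocyanin read as absorbance at 695 nm. Efficacy scaled so that wild-type pyocyanin level = 0% and absorbance equal to background medium = 100%.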

Pseudomonas aeruginosa [2] = experiment: Antimicrobial activity against wild-type Pseudomonas aeruginosa PA14; assay type: functional

SMILES | Efficacy (Pseudomonas aeruginosa [1]) | Activity (Pseudomonas aeruginosa [2])
O=C(CCCCCOc1cccc(Cl)c1)Nc1ccnc(C(F)(F)F)c1 | 101% | inactive
CCCCCCCCCCCCCCCCOC(=O)C1COc2ccccc21 (stereo not drawn) | 1.5% | inactive
O=C(CCCCCOc1ccc(Br)cc1)Nc1ccnc(C(F)(F)F)c1 | 88% | inactive
COc1cc(NC(=O)CCCOc2cccc(Br)c2)ccn1 | 20% | inactive
O=C(CCCOc1cccc(Br)c1)Nc1ccnc(F)c1 | 32% | inactive
CCCCCCCCCCCC(=O)Nc1ccc2oc3c(c2c1)CCCC3 | 6.1% | inactive
CCCCCCCCCC(=O)CC(=O)Nc1ccnc(F)c1 | -8.5% | inactive
CCCCCCCCCCCCNC(=O)c1c[nH]c2ccccc12 | 4.4% | inactive
CCCCCCCCCC(=O)CC(=O)Nc1ccc2c(c1)c1ccccc1n2CC | 9.3% | inactive
O=C(CCCCCOc1cccc(Br)c1)Nc1ccncc1C(F)(F)F | 15% | inactive
CCCCCCCCCCCC(=O)Nc1ccc2c(c1)c1ccccc1n2CC | -1% | inactive
CCCCCCCCCCCCNC(=O)c1ccncc1 | 13% | inactive
O=C(CCCCCOc1ccc(F)cc1F)Nc1ccnc(C(F)(F)F)c1 | 49% | inactive
O=C(CCCCCCOc1cccc(Br)c1)Nc1ccnc(C(F)(F)F)c1 | 23% | inactive
CCCCCCCCCCCC(=O)Nc1ccncc1 | 28% | inactive
O=C(CCCOc1cccc(Br)c1)Nc1ccnc(C(F)(F)F)c1 | 43% | inactive
CCCCCCCCCCCC(=O)Nc1ccnc(Br)c1 | 34% | inactive
CCCCCCCCCCCC(=O)O/N=C1\COc2ccccc21 | 12% | inactive
CCCCCCCCCC(=O)CC(=O)Nc1ccccn1 | 44% | inactive
O=C(CCCCCOc1cccc(C(F)(F)F)c1)Nc1ccnc(C(F)(F)F)c1 | 59% | inactive
O=C(CCCCCOc1c(F)c(F)c(F)c(F)c1F)Nc1ccnc(C(F)(F)F)c1 | 21% | inactive
CCCCCCCCCCCC(=O)NCc1ccncc1 | 7.7% | inactive

SMILES | Efficacy (Pseudomonas aeruginosa [1]) | Activity (Pseudomonas aeruginosa [2])
CCCCCCCCCC(=O)CC(=O)Nc1ccnc(OC)c1 | 24% | inactive
O=C(CCCCC#Cc1cccc(F)c1)Nc1ccnc(C(F)(F)F)c1 | 97% | inactive
O=C(CCCOc1cccc(Br)c1)Nc1ccncc1 | 21% | inactive
CCCCCCCCCCCC(=O)Nc1ccncc1C(F)(F)F | -17% | inactive
O=C(CCCCCOc1cccc(Br)c1)Nc1ccnc(F)c1 | 31% | inactive
COc1cc(NC(=O)CCCCCOc2cccc(Br)c2)nc(OC)n1 | 15% | inactive
COc1nccc(NC(=O)CCCCCOc2cccc(Br)c2)n1 | 16% | inactive
COc1cc(NC(=O)CCCCCCCOc2cccc(Br)c2)ccn1 | 60% | inactive
CCCCCCCCCCCC(=O)Nc1ccccn1 | 55% | inactive
CCCCCCCCCCCCNC(=O)c1cc2ccccc2n1C | -9.2% | inactive
O=C(CCCCCCc1cccc(F)c1)Nc1ccnc(C(F)(F)F)c1 | 96% | inactive
CCCCCCCCCCCC(=O)Nc1ccc2[nH]ccc2c1 | -11% | inactive
CCCCCCCCCCCC(=O)Nc1cnccn1 | -38% | inactive
CCCCCCCCCC(=O)CC(=O)Nc1ccncn1 | 64% | inactive
O=C(CCCCCOc1cccc(Br)c1)Nc1cccc(C(F)(F)F)c1 | 62% | inactive
COc1cc(NC(=O)CCCCCOc2cccc(Br)c2)ncn1 | 41% | inactive
COc1cc(NC(=O)CCCCOc2cccc(Br)c2)ccn1 | 81% | inactive
CCCCCCCCCCCC(=O)Nc1cc(C)nc2ccccc12 | -24% | inactive
O=C(CCCCCOc1cccc(Br)c1)Nc1ccnc(Cl)c1 | 89% | inactive
CCCCCCCCCC(=O)CC(=O)Nc1ncccn1 | -0.51% | inactive
COc1cc(NC(=O)CCCCCCOc2cccc(Br)c2)ccn1 | 75% | inactive
O=C(CCCCCOc1c(F)cccc1F)Nc1ccnc(C(F)(F)F)c1 | 66% | inactive

SMILES | Efficacy (Pseudomonas aeruginosa [1]) | Activity (Pseudomonas aeruginosa [2])
CCCCCCCCCCCC(=O)Nc1ccnc(OC)c1 | -5.1% | inactive
O=C(CCCCCOc1ccccc1F)Nc1ccnc(C(F)(F)F)c1 | 78% | inactive
CCCCCCCCCC(=O)CC(=O)Nc1cccnc1 | 10% | inactive
Cc1cc(NC(=O)CCCCCOc2cccc(Br)c2)ccn1 | 80% | inactive
CCCCCCCCCCCC(=O)Nc1ncccn1 | 23% | inactive
CCCCCCCCCCCC(=O)Nc1ccncn1 | 55% | inactive
O=C(CCCCOc1cccc(Br)c1)Nc1ccnc(C(F)(F)F)c1 | 95% | inactive
CCCCCCCCCCCCNC(=O)Cc1c[nH]c2ccccc12 | 0.6% | inactive
O=C(CCCCCOc1cccc(Br)c1)Nc1ccncc1 | 53% | inactive
CCCCCCCCCCCC(=O)OCc1ccncc1 | -15% | inactive
O=C(CCCCCOc1cccc([N+](=O)[O-])c1)Nc1ccnc(C(F)(F)F)c1 | 39% | inactive
CCCCCCCCCCCC(=O)Nc1ccnc(C(F)(F)F)c1 | 27% | inactive
CCCCCCCCCCCC(=O)Nc1cccnc1 | 34% | inactive
O=C(CCCCCOc1cccc(O)c1)Nc1ccnc(C(F)(F)F)c1 | 70% | inactive
O=C(CCCCCOc1cccc(Br)c1)Nc1cc(C(F)(F)F)cc(C(F)(F)F)c1 | 44% | inactive
Cc1cccc(OCCCCCC(=O)Nc2ccnc(C(F)(F)F)c2)c1 | 81% | inactive
O=C(CCCCCNc1cccc(F)c1)Nc1ccnc(C(F)(F)F)c1 | 100% | inactive
O=C(CCCCCOc1cccc(I)c1)Nc1ccnc(C(F)(F)F)c1 | 95% | inactive
O=C(CCCCCSc1cccc(F)c1)Nc1ccnc(C(F)(F)F)c1 | 94% | inactive
COc1cc(NC(=O)CC(=O)CCCOc2cccc(Br)c2)ccn1 | 40% | inactive
